# Bioassay records (PubChem BioAssay)
# An excerpt weighted towards active compounds, which were near 2.4% of everything screened.
# NPY Y1 blocker: antagonists of human neuropeptide Y receptor Y1. inhibition, % at 3.6 µM. HEK293-CNG Y1 cells, membrane potential fluorescence; NPY at EC95, then isoproterenol. AID 1040. 200,000 tested, 1% active. P25929;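 active = inhibition above the campaign mean inhibition of all tested compounds plus 3 SD, cut at about 20% in these data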
# Target sequence (P25929 whole entry, looked up): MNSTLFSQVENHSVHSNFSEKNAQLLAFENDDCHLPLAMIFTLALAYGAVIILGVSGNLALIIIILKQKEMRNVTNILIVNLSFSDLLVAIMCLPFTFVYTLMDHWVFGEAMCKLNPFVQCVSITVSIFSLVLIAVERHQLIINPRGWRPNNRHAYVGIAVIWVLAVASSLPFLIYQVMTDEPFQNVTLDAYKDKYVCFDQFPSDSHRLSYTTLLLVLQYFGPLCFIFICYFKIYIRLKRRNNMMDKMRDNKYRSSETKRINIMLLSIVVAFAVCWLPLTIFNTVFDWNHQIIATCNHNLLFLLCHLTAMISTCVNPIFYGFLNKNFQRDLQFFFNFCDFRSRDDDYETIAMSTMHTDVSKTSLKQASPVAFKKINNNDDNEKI
#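 Assay system: HEK293 cells with Y1 receptor plus CNG channel | Probe or stimulus: NPY (25 nM), isoproterenol (1 µM), Ro 20-1724 (25 µM) | Timing: Compound incubation 1 h at room temperature, readout 45 min post-stimulation | Measured by: Membrane-potential fluorescent dye readout | Benchmarks: High control isoproterenol alone, low control NPY with isoproterenol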
# NPY2 pot ag: potentiates or activates human NPY-Y2 receptor. AID 1359. activation, % at 3.6 µM. 220,000 tested, 0.45% active. P49146. cells expressing NPY-Y2, potentiator/agonist read-out; in the data active = activation above about 27%;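 note: cells stimulated with NPY near EC25 plus isoproterenol at EC100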
# S1P4 antagonist: blocks the human S1P4 receptor. S1P4-expressing cells, antagonist mode, reporter read-out. AID 1510. O95977. inhibition, % at 4.98 µM. 220,000 tested, 0.26% active; in the data active = inhibition above about 29%
# S1P4 agonist: human S1P4 receptor agonism. 220,000 tested, 0.35% active. AID 1509. S1P4-expressing cell line, agonist reporter assay. activation, % at 4.98 µM; in the data active = activation above about 11%
# NPY1 pot ag: potentiates or activates human NPY-Y1 receptor; NPY-Y1 expressing cells, potentiator/agonist activation; activation, % at 3.6 µM; 220,000 tested, 0.37% active; AID 1304; in the data active = activation above about 33%, passing the limit was not always enough;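 note: cells stimulated with NPY at EC10 then isoproterenol at EC100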
# NPY Y2 blocker: NPY-Y2 (human) receptor antagonism; NPY-Y2 expressing cells, antagonist mode; inhibition, % at 2.7 µM; AID 793; P49146; 140,000 tested, 0.99% active; in the data active = inhibition above about 17%
# S1P4 ag conf: confirmation of human S1P4 receptor agonists | activation, % at 4.98 µM | shares compounds with S1P4 agonist | S1P4 agonist cell-based reporter assay | 740 tested, 7% active; in the data active = activation above about 12%
# S1P1 ag: counter-screen for S1P4 agonists: agonists of human S1P1; shares compounds with S1P4 agonist; S1P1 agonist cell-based assay, activation; activation, % at 4.98 µM; 740 tested, 4% active; AID 1563; in the data active = activation above about 21%
# Hits are given with their value; – = inactive; · = no result given.
SMILES,NPY Y1 blocker,NPY2 pot ag,S1P4 antagonist,S1P4 agonist,NPY1 pot ag,NPY Y2 blocker,S1P4 ag conf,S1P1 ag
Cc1cc(N2CCCC(C(=O)Nc3ccc4c(c3)CCC4)C2)n2ncnc2n1 (configuration not stated),–,–,–,16.6,–,–,–,–
O=C(c1cc2cc(Br)ccc2s1)N1CCOCC1,–,–,–,–,–,·,·,·
CCCSc1nnc(NC(=O)Nc2ccc(F)cc2)s1,–,–,–,61.2,–,–,–,–
O=C(NCC1CCCO1)/C(=C/c1ccccc1)NC(=O)c1ccccc1 (configuration not stated),–,–,–,28,–,·,–,–
CCc1ccc2c(c1)/C(=N/OC)C(=O)N2,–,–,–,60.4,–,–,–,–
CCOC(=O)C1=C(C)NC(=O)NC1c1cc(Br)c(O)c(OC)c1 (configuration not stated),–,–,–,–,–,–,·,·
CCN(CC)S(=O)(=O)c1cc(NC(=O)COC(=O)c2ccc(NC(=O)CC#N)cc2)ccc1C,–,–,–,–,–,·,·,·
CN(C)CCCN(C(=O)CCc1ccccc1)c1nc2c(F)cccc2s1,–,–,–,–,–,–,·,·
O=C1C=CC(=O)N1c1cccc(-c2ccccc2)c1,·,–,–,–,–,·,·,·
Cc1ccc(C(C)C)cc1OCCCCN1CCCC1,–,–,–,–,–,–,·,·
COc1ccc2nc(N(CCN(C)C)C(=O)/C=C/c3cccs3)sc2c1,–,–,–,–,–,·,·,·
CCOc1ccc(S(=O)(=O)NCc2ccccc2)cc1C(N)=O,–,–,–,11,–,·,–,–
O=C(O)CSc1nnc(-c2cccc(S(=O)(=O)N3CCOCC3)c2)n1-c1cccc(Cl)c1,·,–,–,15.0,–,·,–,–
O=C1CC(N2CCN(c3ccc(F)cc3)CC2)C(=O)N1Cc1cccs1 (configuration not stated),–,–,–,–,–,–,·,·
O=C(O)c1ccc(N/N=C/c2ccc(-c3cccc(Cl)c3)o2)cc1,·,–,–,13.3,–,·,–,–
O=C(CN1c2ccccc2Sc2ccccc21)N/N=C/c1ccc(Cl)cc1Cl,·,–,–,–,–,·,·,·
CC1CCC/C(=N\NC(=O)Nc2ccccc2)C1 (configuration not stated),–,–,–,–,–,–,·,·
Cc1cc([N+](=O)[O-])cc(C)c1OCC(=O)N/N=C/c1ccc(OC(=O)c2ccccc2Br)cc1,–,–,–,–,–,–,·,·
O=C(CN1c2ccccc2Sc2ccccc21)NNC(=S)Nc1ccc(Cl)cc1,·,–,–,94.1,–,·,–,–
CCOc1ccccc1CNCCOC,–,–,–,–,–,·,·,·
CCCN1CCC(N2CCCC(C(=O)O)C2)CC1 (configuration not stated),–,–,–,–,–,·,·,·
O=C(COC(=O)CCc1nc2ccccc2s1)NC(=O)NCc1ccco1,–,–,–,17.3,–,·,–,–
O=C(O)c1ccc(N/N=C/c2ccc(-c3ccc(Cl)cc3Cl)o2)cc1,·,–,–,15.9,–,·,–,26.3
COc1ccc(O)c(C2=Nc3ccccc3N=C(c3ccco3)C2)c1,–,–,–,69.4,–,–,–,–
Nc1ccc(N2CCCCC2)c2nonc12,–,–,–,–,–,·,·,·
SMILES,NPY Y1 blocker,NPY2 pot ag,S1P4 antagonist,S1P4 agonist,NPY1 pot ag,NPY Y2 blocker,S1P4 ag conf,S1P1 ag
CCc1cc(C(=O)N2CCCC(CNC(=O)c3ccc(-c4ccccc4)cc3)C2)no1 (configuration not stated),–,–,–,–,–,·,·,·
Cc1ccc(NC(=O)CN(C)C(=O)CCCN2C(=O)c3ccccc3C2=O)cc1,–,–,–,38.3,–,–,–,–
Cc1cc(Oc2ccc(-c3nnc(-c4ccccc4)o3)cc2[N+](=O)[O-])ccc1Cl,–,–,–,13.8,–,–,–,–
CN(c1nc2nonc2nc1NC1CC1)C1CCOC1 (configuration not stated),–,–,–,12.3,–,·,–,–
Clc1ccc(-c2noc(CN3CCCC3)n2)cc1,–,–,–,–,–,–,·,·
CC(C)CNS(=O)(=O)c1ccc(S(=O)(=O)N2CCC3(CC2)OCCO3)cc1,–,–,–,15.6,–,–,–,–
CNC(=O)CSc1nnc(-c2cccc(S(=O)(=O)N3CCOCC3)c2)n1-c1ccc(F)cc1,–,–,–,–,–,–,·,·
COc1ccc(F)cc1S(=O)(=O)N1CCC(C(N)=O)CC1,–,–,–,–,–,–,·,·
Cc1ccc(NC(=O)c2ccc(N/N=C/c3cccc(O)c3)c([N+](=O)[O-])c2)cc1,–,–,–,14.4,–,–,–,–
CC(C)S(=O)(=O)c1csc(C(=O)Nc2ccc(F)cc2)c1N,·,–,–,–,–,·,·,·
Cc1ccc(C(=O)CCC(=O)N2CCN(C(=O)c3ccco3)CC2)cc1,–,–,–,–,–,·,·,·
Cc1ccccc1-n1c(=O)c(C#N)cc2c(=O)n3ccccc3nc21,–,–,–,44.2,–,–,27.1,45.8
CCN(CC)c1ccc(-c2n[nH]c(=S)n2-c2ccccc2)cc1,–,–,–,12.1,–,·,–,–
Cc1ccc(/C=N/n2c(C3CCCCC3)n[nH]c2=S)s1,–,–,–,21,–,–,–,–
Cc1nn(Cc2ccc(Cl)c(Cl)c2)c(C)c1NC(=O)c1cc(-c2ccc3c(c2)OCO3)on1,–,–,–,22,–,–,–,–
O=C(N/N=C/c1ccco1)c1ccc(OCc2ccccc2)cc1,·,–,–,–,–,·,·,·
Cc1cccc2sc(N(CCN(C)C)C(=O)c3cc(Cl)sc3Cl)nc12,–,–,–,–,–,–,·,·
COc1cc2c(cc1OC)/C(=C/c1ccc(Br)cc1)C(=O)OC2,–,–,–,149,–,–,–,–
CCOC(=O)C1(Cc2cccc(OC)c2)CCN(Cc2cccn2-c2nccs2)CC1,–,–,–,–,–,·,·,·
CC(C)(C)c1ccc(N/N=C(\C#N)S(=O)(=O)C(C)(C)C)cc1,–,–,–,28.8,–,·,–,–
C=CCNC(=S)N/N=C/c1ccc(C)cc1C,–,–,–,47.7,–,·,–,–
CCOc1ccccc1CNC(=O)c1ccc(Sc2ccc(Cl)cc2)c(NC(C)=O)c1,–,–,–,–,–,–,·,·
CCCOc1ccc(C2C(C(=O)OC)=CN(CCOC)C=C2C(=O)OC)cc1,–,–,–,12.2,–,–,–,–
CCCSc1sc(C(=O)OC)c(-c2cccs2)c1C#N,·,–,–,–,–,·,·,·
O=C(CN1C(=O)NC2(CCCC2)C1=O)N1CCc2ccccc2C1,–,–,–,–,–,·,·,·
COc1ccc(CN2CNc3c(c(=O)n(C)c(=O)n3C)C2)cc1,–,–,–,–,–,–,·,·
CCCCCCCCNc1nc(Cl)nc(NCCN2CCOCC2)n1,–,–,–,17.2,–,·,–,–
COC(=O)Cc1ccc(NC(=S)Nc2ccc(N3CCOCC3)cc2)cc1,–,–,–,–,–,·,·,·
